# Bioassay records deposited in PubChem BioAssay by Johns Hopkins Ion Channel Center.
# TRPC4 block – TRPC4 (mouse) channel inhibition; HEK293 TRPC4beta/mu-opioid, DAMGO-evoked Fluo4 calcium flux; stronger effect = lower value; B-score at 10 µM; 0.39% of 300,000 active; AID 2247;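 active means B-score over 3 SD under the library average, no early fluorescence shift, positive overall ratio signal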
#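 Assay system: HEK293 cells with stable TRPC4beta plus mu-opioid receptor expression; Probe or stimulus: DAMGO in two steps, submaximal then maximal; Dosing: single-point compound dosing; Measured by: Fluo4 calcium-dye fluorescence, kinetic read; Read-out basis: B score from integrated Fluo4 fluorescence ratio.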
# TRPC6 inhibitor – blocks the mouse TRPC6 cation channel | Q61143 | HEK293-TRPC6, membrane potential dye, ACh-evoked depolarization; stronger effect = lower value | B-score at 10 µM | 1.1% of 310,000 active | AID 2553;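 active means B-score under library mean minus 3 SD, initial fluorescence not abnormally high, positive integrated signal ratio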;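 further: B-score derived from integrated fluorescence ratio over the kinetic read; more negative B-score means stronger inhibition of depolarization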
# Target sequence (Q61143 whole entry, looked up): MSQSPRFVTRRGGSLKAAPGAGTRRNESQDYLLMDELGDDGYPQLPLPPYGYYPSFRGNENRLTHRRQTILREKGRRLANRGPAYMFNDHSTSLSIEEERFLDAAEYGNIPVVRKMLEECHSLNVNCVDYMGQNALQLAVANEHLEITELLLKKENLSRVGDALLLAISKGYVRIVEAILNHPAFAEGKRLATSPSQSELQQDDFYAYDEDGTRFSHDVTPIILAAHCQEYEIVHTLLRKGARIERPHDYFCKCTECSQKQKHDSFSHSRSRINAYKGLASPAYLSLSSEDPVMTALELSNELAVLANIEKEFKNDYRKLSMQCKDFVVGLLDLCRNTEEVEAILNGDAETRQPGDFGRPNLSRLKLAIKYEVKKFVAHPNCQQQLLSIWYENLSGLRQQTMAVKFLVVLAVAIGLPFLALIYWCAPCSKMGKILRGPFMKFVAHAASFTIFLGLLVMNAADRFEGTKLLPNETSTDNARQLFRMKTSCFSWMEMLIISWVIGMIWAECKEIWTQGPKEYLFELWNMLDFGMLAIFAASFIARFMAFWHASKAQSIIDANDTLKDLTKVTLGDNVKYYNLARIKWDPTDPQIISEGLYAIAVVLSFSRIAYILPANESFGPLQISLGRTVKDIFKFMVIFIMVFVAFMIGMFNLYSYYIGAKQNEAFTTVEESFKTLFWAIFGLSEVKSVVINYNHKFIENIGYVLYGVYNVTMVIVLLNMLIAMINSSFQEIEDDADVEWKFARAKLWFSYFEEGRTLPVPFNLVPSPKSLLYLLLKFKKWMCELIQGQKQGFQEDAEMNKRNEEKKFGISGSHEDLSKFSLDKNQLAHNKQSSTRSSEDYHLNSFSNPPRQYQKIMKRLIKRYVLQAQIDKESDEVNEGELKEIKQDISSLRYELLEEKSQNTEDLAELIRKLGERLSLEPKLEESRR
# TRPC6 act – activators of mouse TRPC6 channel; HEK293-TRPC6 membrane potential dye fluorescence; stronger effect = higher value; AID 2550; 0.13% of 310,000 active; B-score at 10 µM;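 active means B-score of the integrated fluorescence ratio above library mean plus 3 SD, and starting fluorescence ratio within library mean plus 5 SD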;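 further: higher score means more depolarization so channel activation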
# TRPC4 PAM – TRPC4 (mouse) allosteric potentiation | B-score at 10 µM | AID 2227 | 0.42% of 310,000 active | HEK293 TRPC4beta/mu-opioid, DAMGO EC20, Fluo-4 Ca2+ flux; stronger effect = higher value;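 active means B-score of calcium response area above 5 SD of library B-scores, with initial fluorescence ratio within 5 SD of library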
# TRPC4 agonist – opens the mouse TRPC4 cation channel. HEK293 TRPC4beta/mu-opioid, Fluo4 calcium fluorescence; stronger effect = higher value. B-score at 10 µM. 0.49% of 310,000 active;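 active means B-score above 5 SD of library B-scores, and initial fluorescence ratio not above library mean plus 5 SD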;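 further: positive B-score marks a calcium rise read as TRPC4 activation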
#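 System – HEK293 cells stably co-expressing mouse TRPC4beta and mu-opioid receptor · Signal – Fluo4 calcium-sensitive dye fluorescence, kinetic, 1 Hz baseline · Benchmarks – buffer (low) and maximal DAMGO (high) · Read-out – B score of integrated fluorescence ratio per well · Incubation – dye loading 45 min room temperature, 110 s kinetic read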
# TRPC4 sel inh 2 – second check of whether TRPC6 inhibitors also affect mouse TRPC4; shares compounds with TRPC6 inhibitor; HEK293 TRPC4/MOR, membrane potential dye fluorescence; channel activated by saturating DAMGO dose; inhibition, % at 10 µM; 42% of 920 active; AID 2776;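 active means compounds whose fluorescence signal differed from control wells by over 3 SD, either direction, in both duplicate plates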
# TRPC4 spec – tests whether TRPC6 inhibitors also affect mouse TRPC4 | AID 2777 | activity change, negative = inhibition, % at 10 µM | HEK293 TRPC4/mu-opioid, membrane potential fluorescence | shares compounds with TRPC6 inhibitor | 61% of 920 active;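 active means rise or fall in signal beyond 3 SD of buffer-only wells in both replicate plates, either sign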;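 further: integrated kinetic ratio of fluorescence range over baseline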
# HEK293 MPD ctr 2-1 – parental HEK293 nonspecific activity of TRPC6 inhibitors, second screen | parental HEK293 membrane potential dye fluorescence; maximal acetylcholine challenge after compound addition | signal change vs control, % at 10 µM | 31% of 920 active | AID 2779 | shares compounds with TRPC6 inhibitor;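 active means membrane potential signal moving either way by over 3 SD of the maximum-effect control, in both duplicate plates, meaning non-specific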
# HEK293 MPD ctr-1 – parental HEK293 nonspecific activity of TRPC6 inhibitors; shares compounds with TRPC6 inhibitor; parental HEK293 membrane potential dye fluorescence; membrane potential signal change, % at 10 µM; 60% of 920 active; AID 2780;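 active means membrane potential signal shifting up or down by more than 3 SD of buffer-only wells, on both duplicate plates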
# HEK293 MPD ctr-2 – checks TRPC6 modulator effects in parental HEK293 cells; 51% of 2,400 active; membrane potential dye fluorescence; membrane potential signal change, % at 10 µM; shares compounds with TRPC6 inhibitor;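 active means membrane potential signal moves up or down beyond 5 SD from buffer-only wells, on both duplicate plates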
# HEK293 MPD ctr 2-2 – parental HEK293 nonspecific activity of TRPC6 modulators, second screen; shares compounds with TRPC6 inhibitor; inhibition, % at 10 µM; membrane potential dye fluorescence; after compound, maximal acetylcholine stimulation; 14% of 2,400 active; AID 488926;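 active means membrane potential signal drops by more than 5 SD from the mean control signal, in both duplicate plates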
# TRPC4/MOR mod – tests whether TRPC6 modulators also affect mouse TRPC4; shares compounds with TRPC6 inhibitor; HEK293 TRPC4/mu-opioid, membrane potential fluorescence; percent change from control (negative = decrease, positive = increase), % at 10 µM; 69% of 2,400 active;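 active means membrane potential signal moved up or down beyond 5 SD of buffer control wells, in both duplicate plates, actives on both sides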
# TRPC4 ctr inh 2 – second check of whether TRPC6 modulators also affect mouse TRPC4 | inhibition, % at 10 µM | HEK293 TRPC4/mu-opioid, membrane potential dye fluorescence; stimulated with maximal-effect DAMGO | AID 488928 | shares compounds with TRPC6 inhibitor | 55% of 2,400 active;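 active means drop in membrane potential signal beyond 5 SD of the control wells in both duplicate plates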;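 further: TRPC4 counter screen for TRPC6 hits run under conditions tuned for TRPC6 not TRPC4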
# TRPC6 inh conf – mouse TRPC6 inhibitor confirmation; shares compounds with TRPC6 inhibitor; HEK293-TRPC6, membrane potential dye, ACh-evoked depolarization; inhibition, % at 10 µM; 43% of 3,300 active; AID 488960;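 active means fluorescence ratio falls more than 5 SD below the full-stimulation control mean, in both duplicate runs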;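 further: integrated fluorescence ratio of peak minus minimum over baseline after agonist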
# TRPC6 act confirm – mouse TRPC6 activator confirmation; activation, % at 10 µM; 11% of 2,800 active; shares compounds with TRPC6 inhibitor; HEK293-TRPC6 membrane potential dye fluorescence, FDSS;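 active means ratio signal rise beyond 5 SD above unstimulated control wells' mean, seen in both duplicate runs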
# Hits are given with their value; - = inactive; . = no result given; + = active, no number. A selection: hits, their analogues and other compounds. The true share with any hit is near 2.3%.
SMILES,TRPC4 block,TRPC6 inhibitor,TRPC6 act,TRPC4 PAM,TRPC4 agonist,HEK293 MPD ctr-2,HEK293 MPD ctr 2-2,TRPC4/MOR mod,TRPC4 ctr inh 2,TRPC6 inh conf,TRPC6 act confirm,others
CC[N+](C)(CC)CCC(c1ccccc1)C1CCCCC1 (stereo unspecified),-,-9.6,-,-,-,.,.,.,.,81%,-,TRPC4 sel inh 2=-;TRPC4 spec=-;HEK293 MPD ctr 2-1=-16%;HEK293 MPD ctr-1=-
CCOC(=O)c1c(-c2ccccc2)oc2cc(CN(C)C)c(O)c(CN(C)C)c12,-,-7.7,-,-,-,.,.,.,.,-,-,TRPC4 sel inh 2=-;TRPC4 spec=-;HEK293 MPD ctr 2-1=270%;HEK293 MPD ctr-1=-
CN1CCN(CCCn2cnc3c(=O)oc4ccccc4c32)CC1,-,-5.07,-,-,-,-269.0%,-,-48.5%,-,-,-,
O=C(COC(=O)c1ccccn1)c1cccc(Br)c1,-,-,-,-,-,.,.,.,.,.,.,
CS(=O)(=O)N1CCC(Oc2cccc(C(=O)NCCCOc3cccnc3)c2)CC1,-,-,-,-,-,.,.,.,.,.,.,
Nc1nc(SCC(=O)N2CCCc3ccccc32)[nH]c(=O)c1-c1ccccc1,-,-6.49,-,-,-,180.5%,-,34.5%,-,-,.,
CC(=O)N1CCN(Cc2nc3cc(NC(=O)NC4CCCCC4)ccc3n2C)CC1,-,-,-,-,-,.,.,.,.,.,.,
Cc1ccc(-n2[nH]c(C)c(/C=C3/C=Nc4ccccc43)c2=O)cc1C,-,-,-,-,-,.,.,.,.,.,.,
CCCCn1c(=NC(=O)c2ccco2)c(C(=O)OCC)cc2c(=O)n3ccccc3nc21,-,-5.79,-,-,-,-,-,-,-,-,-,
Cc1cccc(OCCSc2nc(N)cc(N)n2)c1,-,-,-,-,-,.,.,.,.,.,.,
Cc1ccc(S(=O)(=O)N2CCOCC2)cc1C(=O)N1c2ccccc2Sc2ccccc21,-,-,-,-,-,.,.,.,.,.,.,
Cc1cc(=O)c2cccc(Br)c2[nH]1,-,-,-,-,-,.,.,.,.,.,.,
COc1ccc(-c2nnc3sc(C4CCCCC4)nn23)cc1OC,-,-,13,-,-,144%,-,40%,-,-,86%,
COc1ccc(CNC(C)C23CC4CC(CC(C4)C2)C3)c(OC)c1OC (stereo unspecified),-,-8.05,-,-,-,.,.,.,.,95.8%,.,TRPC4 sel inh 2=-;TRPC4 spec=35.4%;HEK293 MPD ctr 2-1=-;HEK293 MPD ctr-1=18.6%
COc1ccc(C(=O)C2CCCN(Cc3cccn3-c3ccc(Cl)cn3)C2)c(OC)c1 (stereo unspecified),-,-5.79,-,-,-,134.5%,-,14.5%,89.0%,53.0%,.,
Cc1nn(-c2ccccc2)c(C)c1/C=N\NS(=O)(=O)c1ccc(Cl)cc1,-,-,-,-,-,.,.,.,.,.,.,
CCN(CC)C(=S)SCC(=O)Nc1ncc2c(n1)CC(C)(C)CC2=O,-,-,-,-,-,.,.,.,.,.,.,
Cc1ccc(S(=O)(=O)N2CCC(=O)N(CCOC(=O)Nc3cccc(Cl)c3)CC2)cc1,-,-10,16,-,-,-,-,-,-,108%,160%,
CN(C)CCCN1c2ccccc2Sc2ccc(C(F)(F)F)cc21,-,-7.2,-,-,-,.,.,.,.,-,-,TRPC4 sel inh 2=70%;TRPC4 spec=1.5%;HEK293 MPD ctr 2-1=-;HEK293 MPD ctr-1=-
COc1ccc(-c2cn(-c3ccc(SC(F)F)cc3)c3[n+]2CCC3)cc1OC,-,-6.27,-,-,-,-137.0%,127.5%,-20.0%,38.5%,64.5%,-,
COc1ccc(Nc2c3c(nc4ccccc24)CCCC3)cc1OC,-,-6.05,-,-,-,-,-,-,43.5%,-,-,
O=c1cc(C(F)(F)F)[nH]c2c(C(F)(F)F)cccc12,-,-10.2,-,-,-,.,.,.,.,82.8%,.,TRPC4 sel inh 2=66.5%;TRPC4 spec=58.0%;HEK293 MPD ctr 2-1=-;HEK293 MPD ctr-1=32.1%
Nc1cc2ccncc2c2ccccc12,-,-11,-,-,-,-380.0%,77.5%,-71.5%,85.5%,74.0%,-,
O=[N+]([O-])c1ccc(S(=O)(=O)Nc2nc3ccccc3nc2Nc2ccccc2)cc1,-,-,-,-,-,.,.,.,.,.,.,
COC(=O)c1sccc1-n1cccc1C(=O)C(=O)N1CCOCC1,-,-,-,-,-,.,.,.,.,.,.,
SMILES,TRPC4 block,TRPC6 inhibitor,TRPC6 act,TRPC4 PAM,TRPC4 agonist,HEK293 MPD ctr-2,HEK293 MPD ctr 2-2,TRPC4/MOR mod,TRPC4 ctr inh 2,TRPC6 inh conf,TRPC6 act confirm,others
CCOc1ccc(S(=O)(=O)N2CCCC(C(=O)NCCN3CCOCC3)C2)cc1Cl (stereo unspecified),-,-,-,-,-,.,.,.,.,.,.,
O=C1CN(C(=O)/C=C/c2cccc(Cl)c2)c2ccccc2N1,-,-6.74,-,-,-,.,.,.,.,-,-,TRPC4 sel inh 2=-;TRPC4 spec=-;HEK293 MPD ctr 2-1=-;HEK293 MPD ctr-1=-
CN(C)S(=O)(=O)Nc1ccccc1F,-,-,-,-,-,.,.,.,.,.,.,
COc1ccc(/C=N/Nc2nc3ccccc3[nH]2)cc1OC,-,-5.2,-,-,-,-101%,-,-18%,50%,59%,-,
Cc1ccc(NC(=O)CSc2ccccc2NC(=O)c2ccccc2Cl)cc1Cl,-,-,-,-,-,.,.,.,.,.,.,
OC(CCN1CCCCC1)(c1ccccc1)c1ccccc1,-,-7.08,-,-,-,.,.,.,.,73.7%,.,TRPC4 sel inh 2=-;TRPC4 spec=17.3%;HEK293 MPD ctr 2-1=-7.0%;HEK293 MPD ctr-1=12.0%
COc1ccc(OC)c(Nc2cc(C(=O)NCCCN3CCOCC3)c3ccccc3n2)c1,-,-5.5,-,-,-,-,-,-,45%,-,-,
CCCCC1(C)OC(=O)C(=Cc2ccc(N(CC)CC)cc2)C(=O)O1 (stereo unspecified),-,-,36,-,-,+,-,186%,-,-,368%,
